Laboratory results taken from ChEMBL document CHEMBL5376013, “Design, synthesis and biological evaluation of novel morpholinopyrimidine-5-carbonitrile derivatives as dual PI3K/mTOR inhibitors” (RSC Med Chem, 2024).

Legend:
Type in all cases: functional
Conditions in all cases: read-out: GI
[1] = tested on: CCRF-CEM; test: Antitumor activity against human CCRF-CEM cells assessed as growth inhibition at 10 uM relative to control
Summary of the method: (§1)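 After drug addition, plates were incubated 48 h at 37 °C under 5% CO2. Adherent cells were fixed with cold TCA (10% final, 60 min, 4 °C) and suspension cells with 16% final TCA. Staining used 0.4% SRB in 1% acetic acid, solubilized in 10 mM trizma, read at A515. Percent growth was calculated from time-zero, control and treated absorbances.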

[2] = tested on: HL-60; test: Antitumor activity against human HL-60 cells assessed as growth inhibition at 10 uM relative to control; summary of the method: as §1
[3] = tested on: K562; test: Antitumor activity against human K562 cells assessed as growth inhibition at 10 uM relative to control; summary of the method: as §1
[4] = tested on: MOLT-4; test: Antitumor activity against human MOLT-4 cells assessed as growth inhibition at 10 uM relative to control; summary of the method: as §1
[5] = tested on: SR; test: Antitumor activity against human SR cells assessed as growth inhibition at 10 uM relative to control
Summary of the method: (§2)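 Drug exposure 48 h at 37 °C, 5% CO2. Adherent cells fixed with cold TCA (10% final), suspension cells with TCA (16% final). Stained with 0.4% SRB in 1% acetic acid, dissolved in 10 mM Tris, A515. Growth relative to time-zero and untreated control.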

[6] = tested on: A549; test: Antitumor activity against human A549 cells assessed as growth inhibition at 10 uM relative to control; summary of the method: as §1
[7] = tested on: EKVX; test: Antitumor activity against human EKVX cells assessed as growth inhibition at 10 uM relative to control; summary of the method: as §1
[8] = tested on: NCI-H226; test: Antitumor activity against human NCI-H226 cells assessed as growth inhibition at 10 uM relative to control; summary of the method: as §1
[9] = tested on: NCI-H23; test: Antitumor activity against human NCI-H23 cells assessed as growth inhibition at 10 uM relative to control; summary of the method: as §1
[10] = tested on: NCI-H322M; test: Antitumor activity against human NCI-H322M cells assessed as growth inhibition at 10 uM relative to control; summary of the method: as §1
[11] = tested on: NCI-H460; test: Antitumor activity against human NCI-H460 cells assessed as growth inhibition at 10 uM relative to control; summary of the method: as §1
[12] = tested on: NCI-H522; test: Antitumor activity against human NCI-H522 cells assessed as growth inhibition at 10 uM relative to control; summary of the method: as §1
[13] = tested on: COLO 205; test: Antitumor activity against human COLO 205 cells assessed as growth inhibition at 10 uM relative to control; summary of the method: as §1
[14] = tested on: HCC 2998; test: Antitumor activity against human HCC 2998 cells assessed as growth inhibition at 10 uM relative to control; summary of the method: as §1
[15] = tested on: HCT-15; test: Antitumor activity against human HCT-15 cells assessed as growth inhibition at 10 uM relative to control; summary of the method: as §1
[16] = tested on: HT-29; test: Antitumor activity against human HT-29 cells assessed as growth inhibition at 10 uM relative to control; summary of the method: as §1
[17] = tested on: SF-268; test: Antitumor activity against human SF-268 cells assessed as growth inhibition at 10 uM relative to control; summary of the method: as §1
[18] = tested on: SF-539; test: Antitumor activity against human SF-539 cells assessed as growth inhibition at 10 uM relative to control; summary of the method: as §1
[19] = tested on: SNB-19; test: Antitumor activity against human SNB-19 cells assessed as growth inhibition at 10 uM relative to control; summary of the method: as §2
[20] = tested on: U-251; test: Antitumor activity against human U-251 cells assessed as growth inhibition at 10 uM relative to control; summary of the method: as §2
[21] = tested on: LOX IMVI; test: Antitumor activity against human LOX IMVI cells assessed as growth inhibition at 10 uM relative to control; summary of the method: as §1
[22] = tested on: MDA-MB-435; test: Antitumor activity against human MDA-MB-435 cells assessed as growth inhibition at 10 uM relative to control; summary of the method: as §1
[23] = tested on: SK-MEL-2; test: Antitumor activity against human SK-MEL-2 cells assessed as growth inhibition at 10 uM relative to control; summary of the method: as §1
[24] = tested on: SK-MEL-28; test: Antitumor activity against human SK-MEL-28 cells assessed as growth inhibition at 10 uM relative to control; summary of the method: as §2
[25] = tested on: SK-MEL-5; test: Antitumor activity against human SK-MEL-5 cells assessed as growth inhibition at 10 uM relative to control; summary of the method: as §2
[26] = tested on: UACC-62; test: Antitumor activity against human UACC-62 cells assessed as growth inhibition at 10 uM relative to control; summary of the method: as §2
[27] = tested on: IGROV-1; test: Antitumor activity against human IGROV-1 cells assessed as growth inhibition at 10 uM relative to control; summary of the method: as §1
[28] = tested on: OVCAR-5; test: Antitumor activity against human OVCAR-5 cells assessed as growth inhibition at 10 uM relative to control; summary of the method: as §1
[29] = tested on: OVCAR-8; test: Antitumor activity against human OVCAR-8 cells assessed as growth inhibition at 10 uM relative to control; summary of the method: as §1
[30] = tested on: NCI/ADR-RES; test: Antitumor activity against human NCI-ADR-RES cells assessed as growth inhibition at 10 uM relative to control; summary of the method: as §1
[31] = tested on: SK-OV-3; test: Antitumor activity against human SK-OV-3 cells assessed as growth inhibition at 10 uM relative to control; summary of the method: as §2
[32] = tested on: 786-0; test: Antitumor activity against human 786-0 cells assessed as growth inhibition at 10 uM relative to control; summary of the method: as §1
[33] = tested on: A498; test: Antitumor activity against human A498 cells assessed as growth inhibition at 10 uM relative to control; summary of the method: as §1
[34] = tested on: ACHN; test: Antitumor activity against human ACHN cells assessed as growth inhibition at 10 uM relative to control; summary of the method: as §1
[35] = tested on: CAKI-1; test: Antitumor activity against human CAKI-1 cells assessed as growth inhibition at 10 uM relative to control; summary of the method: as §1
[36] = tested on: RXF 393; test: Antitumor activity against human RXF 393 cells assessed as growth inhibition at 10 uM relative to control; summary of the method: as §1
[37] = tested on: SN12C; test: Antitumor activity against human SN12C cells assessed as growth inhibition at 10 uM relative to control; summary of the method: as §2
[38] = tested on: TK-10; test: Antitumor activity against human TK-10 cells assessed as growth inhibition at 10 uM relative to control; summary of the method: as §2
[39] = tested on: UO-31; test: Antitumor activity against human UO-31 cells assessed as growth inhibition at 10 uM relative to control; summary of the method: as §2
[40] = tested on: PC-3; test: Antitumor activity against human PC-3 cells assessed as growth inhibition at 10 uM relative to control; summary of the method: as §1
[41] = tested on: DU-145; test: Antitumor activity against human DU-145 cells assessed as growth inhibition at 10 uM relative to control; summary of the method: as §1
[42] = tested on: MCF7; test: Antitumor activity against human MCF7 cells assessed as growth inhibition at 10 uM relative to control; summary of the method: as §1
[43] = tested on: MDA-MB-231; test: Antitumor activity against human MDA-MB-231 cells assessed as growth inhibition at 10 uM relative to control; summary of the method: as §1
[44] = tested on: Hs-578T; test: Antitumor activity against human Hs-578T cells assessed as growth inhibition at 10 uM relative to control; summary of the method: as §1
[45] = tested on: BT-549; test: Antitumor activity against human BT-549 cells assessed as growth inhibition at 10 uM relative to control; summary of the method: as §1
[46] = tested on: T47D; test: Antitumor activity against human T47D cells assessed as growth inhibition at 10 uM relative to control; summary of the method: as §2

N#Cc1c(-c2ccc(Cl)cc2)nc(N/N=C/c2ccc[nH]2)nc1N1CCOCC1
inhibition of growth at 10 µM [1]: 79.2% | inhibition of growth at 10 µM [2]: 97.7% | inhibition of growth at 10 µM [3]: 55.8% | inhibition of growth at 10 µM [4]: 82.6% | inhibition of growth at 10 µM [5]: 68.8% | inhibition of growth at 10 µM [6]: 45.6% | inhibition of growth at 10 µM [7]: 34% | inhibition of growth at 10 µM [8]: 31.1% | inhibition of growth at 10 µM [9]: < 1% | inhibition of growth at 10 µM [10]: < 1% | inhibition of growth at 10 µM [11]: 63.3% | inhibition of growth at 10 µM [12]: 91.7% | inhibition of growth at 10 µM [13]: 18.4% | inhibition of growth at 10 µM [14]: < 1% | inhibition of growth at 10 µM [15]: 21.1% | inhibition of growth at 10 µM [16]: 33.8% | inhibition of growth at 10 µM [17]: 53.8% | inhibition of growth at 10 µM [18]: 66.6% | inhibition of growth at 10 µM [19]: 25.8% | inhibition of growth at 10 µM [20]: < 1% | inhibition of growth at 10 µM [21]: 12.2% | inhibition of growth at 10 µM [22]: < 1% | inhibition of growth at 10 µM [23]: < 1% | inhibition of growth at 10 µM [24]: < 1% | inhibition of growth at 10 µM [25]: 14.8% | inhibition of growth at 10 µM [26]: 12% | inhibition of growth at 10 µM [27]: 32.6% | inhibition of growth at 10 µM [28]: < 1% | inhibition of growth at 10 µM [29]: 14.9% | inhibition of growth at 10 µM [30]: 15.5% | inhibition of growth at 10 µM [31]: 15.3% | inhibition of growth at 10 µM [32]: 76.1% | inhibition of growth at 10 µM [33]: 68.3% | inhibition of growth at 10 µM [34]: 17.5% | inhibition of growth at 10 µM [35]: < 1% | inhibition of growth at 10 µM [36]: < 1% | inhibition of growth at 10 µM [37]: 59.9% | inhibition of growth at 10 µM [38]: 36.7% | inhibition of growth at 10 µM [39]: 85.2% | inhibition of growth at 10 µM [40]: 53.4% | inhibition of growth at 10 µM [41]: 15.8% | inhibition of growth at 10 µM [42]: < 29.3% | inhibition of growth at 10 µM [43]: 20.3% | inhibition of growth at 10 µM [44]: < 1% | inhibition of growth at 10 µM [45]: 83.1% | inhibition of growth at 10 µM [46]: 35.1%

COc1cc(/C=N/Nc2nc(-c3ccc(Cl)cc3)c(C#N)c(N3CCOCC3)n2)cc(OC)c1OC
inhibition of growth at 10 µM [1]: 58.1% | inhibition of growth at 10 µM [2]: 40.8% | inhibition of growth at 10 µM [3]: 51.2% | inhibition of growth at 10 µM [4]: 65.9% | inhibition of growth at 10 µM [5]: 85.6% | inhibition of growth at 10 µM [6]: 41.4% | inhibition of growth at 10 µM [7]: 53.7% | inhibition of growth at 10 µM [8]: 59.1% | inhibition of growth at 10 µM [9]: 13.3% | inhibition of growth at 10 µM [10]: 16.4% | inhibition of growth at 10 µM [11]: 46.2% | inhibition of growth at 10 µM [12]: 31.4% | inhibition of growth at 10 µM [13]: 46.6% | inhibition of growth at 10 µM [14]: < 1% | inhibition of growth at 10 µM [15]: 48% | inhibition of growth at 10 µM [16]: 69.3% | inhibition of growth at 10 µM [17]: 17.6% | inhibition of growth at 10 µM [18]: 35.5% | inhibition of growth at 10 µM [19]: 14.8% | inhibition of growth at 10 µM [20]: 43.6% | inhibition of growth at 10 µM [21]: 70% | inhibition of growth at 10 µM [22]: 20.1% | inhibition of growth at 10 µM [23]: 20.4% | inhibition of growth at 10 µM [24]: 14.2% | inhibition of growth at 10 µM [25]: 71% | inhibition of growth at 10 µM [26]: 31.7% | inhibition of growth at 10 µM [27]: 39.1% | inhibition of growth at 10 µM [28]: 27.9% | inhibition of growth at 10 µM [29]: 46.6% | inhibition of growth at 10 µM [30]: 59% | inhibition of growth at 10 µM [31]: < 1% | inhibition of growth at 10 µM [32]: 28.3% | inhibition of growth at 10 µM [33]: 33.7% | inhibition of growth at 10 µM [34]: 36.7% | inhibition of growth at 10 µM [35]: < 1% | inhibition of growth at 10 µM [36]: 30.5% | inhibition of growth at 10 µM [37]: 35.4% | inhibition of growth at 10 µM [38]: 15.7% | inhibition of growth at 10 µM [39]: 67% | inhibition of growth at 10 µM [40]: 45.7% | inhibition of growth at 10 µM [41]: 32.2% | inhibition of growth at 10 µM [42]: < 35.5% | inhibition of growth at 10 µM [43]: 27.8% | inhibition of growth at 10 µM [44]: 14.4% | inhibition of growth at 10 µM [45]: 45.7% | inhibition of growth at 10 µM [46]: 51.8%
